RAM network inh: inhibitors of the yeast RAM network; S. cerevisiae dse1pr::URA3 reporter, 5-FOA growth OD615, 2 d; analog-sensitive cbk1-as2 kinase mutant strain; inhibition, % at 50 µM; actives 1.8% (n = 190,000);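 active means inhibition above a set limit, 3 SD over mean compound inhibition, cut at about 8.4% in these data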;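 further: inhibition rescues growth on 5-FOA so higher OD means more RAM inhibition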
Ins promoter up: MIN6 insulin promoter up-regulation | MIN6 insulin promoter-GFP reporter, high-content imaging; active compounds read high | z-score at 5 µM | actives 0.3% (n = 190,000);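 active means z-score above 3 at 5 µM with at least 500 cells counted in the well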
Yeast lifespan up: extends the lifespan of yeast | S. cerevisiae growth with nicotinamide, OD615; deaD strain in restrictive glucose medium | inhibition of the nicotinamide effect, % at 10 µM | actives 0.68% (n = 130,000) | AID 775;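 active means inhibition above a set limit, placed 3 SD over the median of all compounds, cut at about 26% in these data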
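Test system: DeaD-strain S. cerevisiae / Buffer or medium: restrictive glucose medium / Also added: nicotinamide 1.5 mM / Doses: one concentration, 10 µM, DMSO 0.25% / Schedule: 48 h at 30 °C / Signal: OD615 measurement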
Yeast growth inh: reduces growth of yeast BB579 in restrictive medium; S. cerevisiae BB579 growth, OD615, 48 h; inhibition, % at 10 µM; actives 0.51% (n = 140,000);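 active means inhibition above a set limit, 3 SD over the mean compound inhibition, cut at about 44% in these data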
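Detection: OD615 turbidity measurement; Material: Saccharomyces cerevisiae DeaD strain BB579, replicative lifespan model yeast; Timing: 48 h exposure, 30 °C; Doses: single 10 µM dose; Medium: CSMM-D restrictive synthetic medium containing dextrose (glucose); Controls: amphotericin B at 10 µg/mL as positive control.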
INS promoter inh: TRM-6 insulin promoter activity inhibition; TRM-6 cells, insulin promoter-eGFP reporter, imaging; reporter expression induced with tamoxifen; inhibition, % at 2 µM; actives 0.9% (n = 130,000); AID 1273;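 active means inhibition above the mean plus 3 SD, with well images judged a real hit on visual review, cut at about 60% in these data, passing the limit was not always enough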
Of the large screens only hits and unclear results are named; the others gave an inactive call. Only some compounds are listed: those with a hit (about 3% of all), similar ones and a draw of the others.

CCCc1nn(C)c(C(=O)Nc2ccc(Cl)cc2)c1Cl	none (no result: Ins promoter up, INS promoter inh)
Fc1cccc2sc(Nc3nnc(-c4ccccc4)o3)nc12	Yeast lifespan up 60 (no result: Ins promoter up, INS promoter inh)
Cc1ccc(-c2c(C(=O)Nc3ccccc3C)c(C)[nH]c(=S)c2C#N)o1	RAM network inh 8.5 (no result: Yeast lifespan up, Yeast growth inh, INS promoter inh)
O=C(NC(=S)NCC1CCCO1)c1ccc([N+](=O)[O-])cc1 (stereo not given)	none
Cc1cccn2c(/C=N/OCc3cccc(F)c3)c(-c3ccc(Cl)cc3)nc12	RAM network inh 9.3 (no result: Ins promoter up)
O=C(COC(=O)COc1ccc(Cl)cc1)Nc1ccc(N2CCOCC2)cc1	none (no result: Yeast lifespan up, Yeast growth inh, INS promoter inh)
O=C(c1cccc(Oc2ccccc2)c1)N1CCN(c2ccccn2)CC1	none (no result: Yeast lifespan up, Yeast growth inh, INS promoter inh)
COc1ccc(CC(=O)n2nc(-c3ccccc3)nc2NCc2ccco2)cc1	RAM network inh 10.4 (no result: Ins promoter up)
CCOc1cc(/C=C2/C(=O)ON=C2C)ccc1OCc1ccccc1	RAM network inh 10.4 (no result: Yeast lifespan up, Yeast growth inh)
COc1nccc(-c2ccc(F)cc2)c1C#N	none (no result: Yeast lifespan up, Yeast growth inh)
CCC(=O)Nc1ccc(NC(=O)CSc2nnc(-c3ccc(O)cc3)n2CC2CCCO2)cc1 (stereo not given)	none (no result: Ins promoter up, Yeast lifespan up, Yeast growth inh)
CCOC(=O)Nc1ccc2c(c1)N(C(=O)CCN1CCN(CCO)CC1)c1ccccc1S2	INS promoter inh 89.2 (no result: RAM network inh, Ins promoter up, Yeast lifespan up, Yeast growth inh)
O=C(Nc1ccccc1)N1CCCC(CNS(=O)(=O)Cc2ccccc2)C1 (stereo not given)	none (no result: Yeast lifespan up, Yeast growth inh, INS promoter inh)
O=C(/C=C\c1cccs1)c1c(O)ccc2ccc(=O)oc12	Yeast lifespan up 27.4
COc1ccc(-c2cc3ccccc3n2CC(O)CN2CCCCC2)cc1 (stereo not given)	none (no result: RAM network inh, Yeast lifespan up, Yeast growth inh, INS promoter inh)
CN(CCC#N)C(=O)CC1(Cc2ccccc2)CCOC(C)(C)C1 (stereo not given)	none (no result: RAM network inh, Yeast lifespan up, Yeast growth inh, INS promoter inh)
COC(=O)c1ccc2c(c1O)C(=O)c1ccccc1C2=O	Yeast growth inh 67 (no result: Ins promoter up)
Cc1cccc(Sc2nc(-c3ccccc3)ccc2C#N)c1	RAM network inh 11 (no result: INS promoter inh)
O=C1c2cccc3c(N4CCCCC4)ccc(c23)C(=O)N1c1ccccc1O	none (no result: Ins promoter up, Yeast lifespan up, Yeast growth inh, INS promoter inh)
CC(C)OC(=O)CC1C(=O)NCCN1C(=S)NC(=O)c1ccc(F)cc1 (stereo not given)	none (no result: Yeast lifespan up, Yeast growth inh, INS promoter inh)
Cc1cc(CC(C)C)n(-c2nc3ccccc3c(=O)n2OCc2ccccc2)n1	RAM network inh 9.8
Cc1occc(=O)c1OC(=O)Nc1ccc(Cl)c(Cl)c1	none
CCCn1[nH]cc(SC)c(=O)c1=O	Yeast lifespan up 42
FC(F)(F)Oc1ccc(Nc2nc3ccccc3o2)cc1	none
O=C(Cn1cnc(Cl)c1Cl)c1ccc(F)cc1	none (no result: Yeast lifespan up, Yeast growth inh, INS promoter inh)
Cc1ccccc1N(CC(=O)Nc1ccccc1C(=O)O)S(C)(=O)=O	none
Clc1ccc(-c2csc(-c3cccnc3)n2)s1	none (no result: RAM network inh, Yeast lifespan up, Yeast growth inh, INS promoter inh)
Cc1cc(C)nc(SCSc2nc(C)cc(C)n2)n1	Ins promoter up 4.5 (no result: INS promoter inh)
N#Cc1cc(C(=O)c2cc(F)ccc2O)cn(-c2nccs2)c1=O	Yeast lifespan up 41.4 (no result: Ins promoter up)
COc1ccc(N(CC(=O)Nc2ccccc2C(N)=O)S(=O)(=O)c2ccc(C)c([N+](=O)[O-])c2)cc1	RAM network inh 10.1 (no result: Yeast lifespan up, Yeast growth inh)
Nn1c(SCc2ccccc2F)nnc1-c1ccccn1	none (no result: RAM network inh, Yeast lifespan up, Yeast growth inh, INS promoter inh)
CNC(=O)c1ccc(-c2sc3nc(N4CCOCC4)c4c(c3c2N)CCCC4)o1	RAM network inh 9.3 (no result: INS promoter inh)
CC1CN(S(=O)(=O)c2ccc(C(=O)Nc3ccc(S(=O)(=O)Nc4ncccn4)cc3)cc2)CC(C)O1 (stereo not given)	none
c1ccc2nc(-c3nc4ccccc4[nH]3)ccc2c1	none
O=C(CCCOc1ccccc1)Nc1cccc([N+](=O)[O-])c1	INS promoter inh 76.9 (no result: Yeast lifespan up, Yeast growth inh)
O=C(CSc1nc2ccc(Nc3nc(N4CCCC4)nc(N4CCCC4)n3)cc2s1)NCc1ccco1	none (no result: RAM network inh, Yeast lifespan up, Yeast growth inh, INS promoter inh)
CC(C)c1ccc(C(=O)N(c2ccccn2)C(C)c2ccco2)cc1 (stereo not given)	none
COc1ccc(N/N=C(\C#N)C(N)=O)cc1	Yeast growth inh 58.5
COC(=O)CN(c1ccc(OC)cc1)S(=O)(=O)c1ccc(OC)c(OC)c1	none
CCOc1ccc(C(=O)C(CN2CCOCC2)c2ccccc2)cc1 (stereo not given)	Yeast lifespan up 49.4
CCOC(=O)Cc1csc(NC(=S)NC(=O)c2ccc(C)cc2)n1	RAM network inh 9.7 (no result: INS promoter inh)
COC(=O)C1CCN(CC(=O)NC(=O)NC2CCCCC2)CC1	none (no result: Yeast lifespan up, Yeast growth inh)
COc1cc2c(cc1NC(=O)C(C)OC(=O)c1ccc(S(=O)(=O)Nc3ccccc3Cl)cc1)oc1ccccc12 (stereo not given)	RAM network inh 11.0 (no result: Yeast lifespan up, Yeast growth inh, INS promoter inh)
C=C(C)COc1ccc(-c2[nH]ncc2-c2ccc(Br)cc2)c(O)c1	Yeast growth inh 68.6
Cc1cc(N(CCO)CCO)nc(-n2nc(C)cc2C)n1	none
O=C(/C=C/c1ccc(Br)cc1)Nc1ccc(S(=O)(=O)Nc2ncccn2)cc1	RAM network inh 9.8 (no result: Yeast lifespan up, Yeast growth inh, INS promoter inh)
COCCCNC(=S)NCCNc1nc2c(C)c(C)ccc2cc1C#N	RAM network inh 9.6 (no result: Yeast lifespan up, Yeast growth inh, INS promoter inh)
CCCCCCCCCCCCCCCC[n+]1cccc2ccccc21	Ins promoter up inconclusive, Yeast growth inh 99.7 (no result: INS promoter inh)
Cc1nn(-c2ccccc2)c2c1C(c1ccc(Cl)cc1)N(c1ccccc1)C(=O)N2 (stereo not given)	none
Cc1ccc(Nc2nnc(SCc3cc(=O)n4cc(C)ccc4n3)s2)cc1	RAM network inh 11
CC(NC(=O)CCl)c1ccccc1Br (stereo not given)	none (no result: RAM network inh, Yeast lifespan up, Yeast growth inh, INS promoter inh)
C=CC[N+]1(CC(=O)NCc2ccc(NC(C)=O)cc2)CCOCC1	none (no result: RAM network inh, Yeast lifespan up, Yeast growth inh, INS promoter inh)
O=C(CNCc1ccccc1)Nc1ccc(F)cc1	none (no result: Ins promoter up, Yeast lifespan up, Yeast growth inh, INS promoter inh)
Cc1cc(NC(=S)N(Cc2ccc(Br)cc2)Cc2ccc(C(=O)O)cc2)ccc1Cl	Ins promoter up 3.8 (no result: Yeast lifespan up, Yeast growth inh, INS promoter inh)
COC(=O)C1=C(N)OC2=C(C(=O)CC(C)(C)C2)C1c1cccs1 (stereo not given)	Yeast lifespan up 35
Cn1c(N)c(C(=O)c2ccc(F)cc2F)c(=O)n(C)c1=O	Yeast lifespan up 40 (no result: INS promoter inh)
